Reference: ChEMBL document CHEMBL1944596, “7,8-dichloro-1-oxo-β-carbolines as a versatile scaffold for the development of potent and selective kinase inhibitors with unusual binding modes” (J Med Chem, 2012)

What was measured:
[1] = Binding affinity to RSK4beta assessed as change in thermal denaturation at 10 uM by thermal stability shift assay
In short: (§1)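 Each compound was screened across a kinase panel by thermal stability shift assay. The read-out was the shift in protein melting temperature (ΔTm, in °C) relative to the unliganded kinase. A ΔTm of 4.0 °C served as the hit cutoff.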

[2] = target: Serine/threonine-protein kinase pim-1 (Homo sapiens, UniProt P11309); assay: Binding affinity to PIM1 assessed as change in thermal denaturation at 10 uM by thermal stability shift assay; in short: as §1
[3] = target: T1, Myosin light chain kinase family member 4 (Homo sapiens) (UniProt Q86YV6); assay: Binding affinity to SGK085 assessed as change in thermal denaturation at 10 uM by thermal stability shift assay; in short: as §1
T1 sequence (whole entry): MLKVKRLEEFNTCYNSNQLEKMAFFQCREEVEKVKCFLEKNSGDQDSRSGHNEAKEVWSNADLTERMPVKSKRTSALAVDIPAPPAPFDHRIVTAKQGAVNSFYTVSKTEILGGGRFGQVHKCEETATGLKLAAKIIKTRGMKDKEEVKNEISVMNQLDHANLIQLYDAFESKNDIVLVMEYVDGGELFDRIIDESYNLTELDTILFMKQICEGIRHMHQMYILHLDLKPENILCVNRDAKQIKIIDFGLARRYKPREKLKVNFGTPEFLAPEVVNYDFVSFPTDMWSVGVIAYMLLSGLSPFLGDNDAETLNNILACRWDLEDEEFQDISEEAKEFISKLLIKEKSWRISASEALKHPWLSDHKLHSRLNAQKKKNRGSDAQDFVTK

[4] = target: TGF-beta receptor type-2 (Homo sapiens) (UniProt P37173); assay: Binding affinity to TGFBR2 assessed as change in thermal denaturation at 10 uM by thermal stability shift assay; in short: as §1
[5] = target: T2, Serine/threonine-protein kinase 17B (Homo sapiens) (UniProt O94768); assay: Binding affinity to DRAK2 assessed as change in thermal denaturation at 10 uM by thermal stability shift assay; in short: as §1
T2 sequence (whole entry): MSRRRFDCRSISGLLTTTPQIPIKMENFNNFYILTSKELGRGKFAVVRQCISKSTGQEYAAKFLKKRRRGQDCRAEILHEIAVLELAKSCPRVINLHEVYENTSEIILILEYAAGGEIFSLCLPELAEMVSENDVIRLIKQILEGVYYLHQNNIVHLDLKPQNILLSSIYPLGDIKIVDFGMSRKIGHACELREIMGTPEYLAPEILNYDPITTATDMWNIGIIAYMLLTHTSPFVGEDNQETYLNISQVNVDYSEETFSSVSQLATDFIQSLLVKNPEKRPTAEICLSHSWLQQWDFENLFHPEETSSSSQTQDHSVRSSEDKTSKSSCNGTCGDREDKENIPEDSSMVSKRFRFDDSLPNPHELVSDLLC

[6] = target: Death-associated protein kinase 3 (Homo sapiens) (UniProt O43293); assay: Binding affinity to N-terminus His6-tagged DAPK3 expressed in Escherichia coli BL21 (DE3) cells coexpressing pCOEX assessed as change in thermal denaturation at 10 uM by thermal stability shift assay
In short: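 DAPK3 was expressed in E. coli grown in TB with kanamycin and chloramphenicol at 37 °C, cooled to 25 °C, and induced with 0.5 mM IPTG. Binding was read as thermal-shift ΔTm in °C.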

[7] = target: BMP-2-inducible protein kinase (Homo sapiens) (UniProt Q9NSY1); assay: Binding affinity to BIKE assessed as change in thermal denaturation at 10 uM by thermal stability shift assay; in short: as §1
[8] = target: Serine/threonine-protein kinase pim-3 (Homo sapiens, UniProt Q86V86); assay: Binding affinity to PIM3 assessed as change in thermal denaturation at 10 uM by thermal stability shift assay; in short: as §1
[9] = target: T3, cAMP-dependent protein kinase catalytic subunit PRKX (Homo sapiens) (UniProt P51817); assay: Binding affinity to PRKX assessed as change in thermal denaturation at 10 uM by thermal stability shift assay; in short: as §1
T3 sequence (whole entry): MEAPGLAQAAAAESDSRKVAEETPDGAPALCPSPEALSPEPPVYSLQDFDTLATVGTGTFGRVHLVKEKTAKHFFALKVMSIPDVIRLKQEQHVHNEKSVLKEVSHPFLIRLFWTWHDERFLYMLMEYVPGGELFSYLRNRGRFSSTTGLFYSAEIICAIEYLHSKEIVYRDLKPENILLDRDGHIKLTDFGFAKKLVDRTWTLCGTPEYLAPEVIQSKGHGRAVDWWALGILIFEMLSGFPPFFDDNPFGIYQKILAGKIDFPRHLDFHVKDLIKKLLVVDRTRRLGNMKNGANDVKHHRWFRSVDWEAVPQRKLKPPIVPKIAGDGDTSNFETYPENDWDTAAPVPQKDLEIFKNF

[10] = target: Glycogen synthase kinase-3 beta (Homo sapiens) (UniProt P49841); assay: Binding affinity to GSK3-beta assessed as change in thermal denaturation at 10 uM by thermal stability shift assay; in short: as §1
[11] = target: Casein kinase II subunit alpha' (Homo sapiens) (UniProt P19784); assay: Binding affinity to CK2alpha2 assessed as change in thermal denaturation at 10 uM by thermal stability shift assay; in short: as §1
[12] = target: T4, Serine/threonine-protein kinase 17A (Homo sapiens) (UniProt Q9UEE5); assay: Binding affinity to DRAK1 assessed as change in thermal denaturation at 10 uM by thermal stability shift assay; in short: as §1
T4 sequence (whole entry): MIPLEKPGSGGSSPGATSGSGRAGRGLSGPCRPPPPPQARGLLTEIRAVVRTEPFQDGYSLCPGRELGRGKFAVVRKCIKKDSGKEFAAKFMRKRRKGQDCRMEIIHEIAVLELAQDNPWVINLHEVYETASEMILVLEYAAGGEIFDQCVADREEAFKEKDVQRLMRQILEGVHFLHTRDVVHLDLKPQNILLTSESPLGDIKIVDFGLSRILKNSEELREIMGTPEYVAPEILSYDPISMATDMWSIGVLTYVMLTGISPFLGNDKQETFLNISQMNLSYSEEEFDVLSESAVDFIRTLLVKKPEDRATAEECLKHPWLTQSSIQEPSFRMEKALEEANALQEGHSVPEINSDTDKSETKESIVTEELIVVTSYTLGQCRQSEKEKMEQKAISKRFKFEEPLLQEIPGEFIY

[13] = target: Dual specificity protein kinase CLK4 (Homo sapiens) (UniProt Q9HAZ1); assay: Binding affinity to CLK4 assessed as change in thermal denaturation at 10 uM by thermal stability shift assay; in short: as §1
Chain of Dual specificity protein kinase CLK4 (Homo sapiens) (Q9HAZ1 whole entry, looked up): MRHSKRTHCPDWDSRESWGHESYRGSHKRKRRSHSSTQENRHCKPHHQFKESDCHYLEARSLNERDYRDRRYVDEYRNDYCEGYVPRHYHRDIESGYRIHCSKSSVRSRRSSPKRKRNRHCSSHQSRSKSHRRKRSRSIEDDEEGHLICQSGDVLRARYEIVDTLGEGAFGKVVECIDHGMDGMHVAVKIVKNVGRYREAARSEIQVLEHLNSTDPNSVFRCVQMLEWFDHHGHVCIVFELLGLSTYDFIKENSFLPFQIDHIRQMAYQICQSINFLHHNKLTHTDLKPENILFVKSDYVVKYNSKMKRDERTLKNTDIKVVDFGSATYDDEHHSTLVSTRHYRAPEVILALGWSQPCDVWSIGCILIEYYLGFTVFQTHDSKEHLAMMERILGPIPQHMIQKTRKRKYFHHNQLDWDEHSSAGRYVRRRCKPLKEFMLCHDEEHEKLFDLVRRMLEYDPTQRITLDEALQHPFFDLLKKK

Chain of BMP-2-inducible protein kinase (Homo sapiens) (Q9NSY1 whole entry, looked up): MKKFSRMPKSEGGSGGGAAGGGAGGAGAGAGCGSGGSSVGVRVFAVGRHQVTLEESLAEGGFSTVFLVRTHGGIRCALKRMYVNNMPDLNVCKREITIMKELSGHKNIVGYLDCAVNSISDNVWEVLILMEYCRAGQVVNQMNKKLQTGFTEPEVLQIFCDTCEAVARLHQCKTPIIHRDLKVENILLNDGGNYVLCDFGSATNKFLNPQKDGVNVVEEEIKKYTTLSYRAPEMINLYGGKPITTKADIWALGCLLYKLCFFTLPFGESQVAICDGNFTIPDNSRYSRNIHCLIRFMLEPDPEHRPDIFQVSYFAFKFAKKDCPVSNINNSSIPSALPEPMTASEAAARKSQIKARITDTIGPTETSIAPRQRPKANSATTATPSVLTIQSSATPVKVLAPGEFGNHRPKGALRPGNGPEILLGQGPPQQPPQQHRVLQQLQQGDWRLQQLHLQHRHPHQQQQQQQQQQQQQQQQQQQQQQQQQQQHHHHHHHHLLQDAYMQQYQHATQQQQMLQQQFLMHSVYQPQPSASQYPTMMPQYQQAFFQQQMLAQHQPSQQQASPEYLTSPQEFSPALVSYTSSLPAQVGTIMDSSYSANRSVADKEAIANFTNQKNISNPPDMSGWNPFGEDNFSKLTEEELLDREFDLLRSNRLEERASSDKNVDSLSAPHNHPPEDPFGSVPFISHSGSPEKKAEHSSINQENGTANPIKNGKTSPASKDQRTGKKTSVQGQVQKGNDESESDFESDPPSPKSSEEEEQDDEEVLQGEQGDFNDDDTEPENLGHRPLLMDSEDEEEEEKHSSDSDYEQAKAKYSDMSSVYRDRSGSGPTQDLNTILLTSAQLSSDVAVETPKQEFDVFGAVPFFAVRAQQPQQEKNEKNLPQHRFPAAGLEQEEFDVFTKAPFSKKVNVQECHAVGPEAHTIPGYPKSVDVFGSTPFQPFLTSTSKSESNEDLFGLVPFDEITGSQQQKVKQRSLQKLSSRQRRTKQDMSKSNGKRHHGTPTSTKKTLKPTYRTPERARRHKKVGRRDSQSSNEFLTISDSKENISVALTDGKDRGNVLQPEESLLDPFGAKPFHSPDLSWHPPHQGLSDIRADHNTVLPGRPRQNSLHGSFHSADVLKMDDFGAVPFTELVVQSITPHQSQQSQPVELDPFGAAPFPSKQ
Chain of Serine/threonine-protein kinase pim-1 (P11309 whole entry, looked up): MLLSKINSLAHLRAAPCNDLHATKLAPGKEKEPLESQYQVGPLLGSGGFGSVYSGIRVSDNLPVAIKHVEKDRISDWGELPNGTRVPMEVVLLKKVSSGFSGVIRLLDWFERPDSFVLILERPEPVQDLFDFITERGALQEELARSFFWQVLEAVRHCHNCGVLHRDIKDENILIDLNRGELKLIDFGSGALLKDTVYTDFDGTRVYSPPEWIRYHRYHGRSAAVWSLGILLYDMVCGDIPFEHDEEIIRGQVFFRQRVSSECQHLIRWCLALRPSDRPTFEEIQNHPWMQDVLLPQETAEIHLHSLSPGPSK
Chain of Glycogen synthase kinase-3 beta (Homo sapiens) (P49841 whole entry, looked up): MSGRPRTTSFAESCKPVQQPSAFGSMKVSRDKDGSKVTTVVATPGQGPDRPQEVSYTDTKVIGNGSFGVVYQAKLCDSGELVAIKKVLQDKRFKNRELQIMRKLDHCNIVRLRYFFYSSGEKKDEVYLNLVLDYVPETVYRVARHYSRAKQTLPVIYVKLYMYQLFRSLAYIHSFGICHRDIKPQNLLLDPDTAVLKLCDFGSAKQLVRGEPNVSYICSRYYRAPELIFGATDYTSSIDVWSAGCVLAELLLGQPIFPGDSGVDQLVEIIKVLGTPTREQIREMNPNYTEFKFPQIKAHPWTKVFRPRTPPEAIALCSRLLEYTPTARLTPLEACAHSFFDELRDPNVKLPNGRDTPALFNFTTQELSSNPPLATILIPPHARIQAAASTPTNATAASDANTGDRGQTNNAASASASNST
Chain of Death-associated protein kinase 3 (Homo sapiens) (O43293 whole entry, looked up): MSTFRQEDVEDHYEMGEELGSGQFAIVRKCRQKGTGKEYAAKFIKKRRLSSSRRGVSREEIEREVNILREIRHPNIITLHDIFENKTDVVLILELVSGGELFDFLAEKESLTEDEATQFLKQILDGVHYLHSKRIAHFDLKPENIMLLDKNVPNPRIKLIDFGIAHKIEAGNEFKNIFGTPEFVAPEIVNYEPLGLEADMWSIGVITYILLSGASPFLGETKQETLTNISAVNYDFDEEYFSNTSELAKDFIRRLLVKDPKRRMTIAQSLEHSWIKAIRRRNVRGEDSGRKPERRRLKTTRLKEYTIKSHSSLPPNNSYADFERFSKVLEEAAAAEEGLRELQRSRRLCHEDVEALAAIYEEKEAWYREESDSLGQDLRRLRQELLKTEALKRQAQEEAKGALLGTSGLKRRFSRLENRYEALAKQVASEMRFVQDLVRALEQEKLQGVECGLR
Chain of TGF-beta receptor type-2 (Homo sapiens) (P37173 whole entry): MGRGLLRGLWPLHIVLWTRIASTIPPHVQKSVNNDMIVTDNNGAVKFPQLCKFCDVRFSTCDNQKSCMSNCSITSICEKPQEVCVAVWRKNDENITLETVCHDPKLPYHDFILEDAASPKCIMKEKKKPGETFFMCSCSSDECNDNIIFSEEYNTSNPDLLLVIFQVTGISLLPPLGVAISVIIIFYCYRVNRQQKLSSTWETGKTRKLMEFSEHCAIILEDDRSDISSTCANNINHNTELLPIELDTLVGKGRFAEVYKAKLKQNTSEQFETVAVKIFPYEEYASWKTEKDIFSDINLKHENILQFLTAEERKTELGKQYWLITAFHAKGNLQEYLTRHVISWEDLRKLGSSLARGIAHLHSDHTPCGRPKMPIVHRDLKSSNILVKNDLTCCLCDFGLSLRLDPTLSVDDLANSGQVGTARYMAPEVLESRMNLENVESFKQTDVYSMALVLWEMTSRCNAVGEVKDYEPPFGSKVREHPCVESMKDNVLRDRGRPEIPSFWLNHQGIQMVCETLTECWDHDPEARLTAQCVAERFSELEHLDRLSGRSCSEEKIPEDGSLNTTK
Chain of Casein kinase II subunit alpha' (Homo sapiens) (P19784 whole entry, looked up): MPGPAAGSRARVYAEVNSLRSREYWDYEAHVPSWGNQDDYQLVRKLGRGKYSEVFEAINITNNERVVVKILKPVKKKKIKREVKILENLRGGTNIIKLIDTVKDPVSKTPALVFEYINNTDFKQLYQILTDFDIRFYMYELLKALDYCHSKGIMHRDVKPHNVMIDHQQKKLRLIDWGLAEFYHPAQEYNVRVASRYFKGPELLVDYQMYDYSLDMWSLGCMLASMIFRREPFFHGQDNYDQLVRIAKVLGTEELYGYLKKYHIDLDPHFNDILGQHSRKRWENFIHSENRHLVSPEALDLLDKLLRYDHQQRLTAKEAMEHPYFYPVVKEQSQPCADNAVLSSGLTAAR

SMILES	ΔTm [1]	ΔTm [2]	ΔTm [3]	ΔTm [4]	ΔTm [5]	ΔTm [7]	ΔTm [8]	ΔTm [9]	ΔTm [10]	ΔTm [11]	ΔTm [12]	ΔTm [13]	ΔTm [6]
Cn1c2c(c3ccccc31)C(C#N)C(C)(C)NC2=O (stereo not given)	0.1 °C	0.9 °C	1.7 °C	2.9 °C	0.3 °C	1.1 °C	1.3 °C	0.5 °C	1.8 °C	0.7 °C	0.5 °C	1.4 °C	0.6 °C
Cn1c2c(Cl)c(Cl)ccc2c2cc(N)[nH]c(=O)c21	1.2 °C	4 °C	2.9 °C	7.9 °C	3 °C	5.2 °C	3.6 °C	0.8 °C	2.9 °C	3 °C	6.9 °C	2.1 °C	2.6 °C
Cn1c2c(Cl)c(Cl)ccc2c2cc[nH]c(=O)c21	4 °C	4 °C	6.4 °C	10.1 °C	3.6 °C	8.2 °C	3.6 °C	0.3 °C	1.4 °C	2 °C	6.2 °C	3.2 °C	3.4 °C
N#CC1c2c([nH]c3c(Cl)c(Cl)ccc23)C(=O)NC12CCCCC2 (racemic)	-0.2 °C	4.9 °C	1.2 °C		2.3 °C	1.1 °C	4.9 °C	1 °C	2.6 °C	1.2 °C	2.2 °C	5.7 °C	3.4 °C
CC(=O)NCC1c2c(n(C)c3c(Cl)c(Cl)ccc23)C(=O)NC1(C)C (racemic)	0.4 °C	1.1 °C	0.6 °C	1.5 °C	1.6 °C	0.4 °C	0.7 °C	0.7 °C	0.2 °C	1 °C	0.9 °C	1.4 °C	0.8 °C
CC1(C)NC(=O)c2[nH]c3c(Cl)c(Cl)ccc3c2C1C#N (stereo not given)	0.1 °C	3.5 °C	3.1 °C	6.8 °C	2.1 °C	1.2 °C	4 °C	1.2 °C	4.7 °C	1.9 °C	3 °C	4.9 °C	2 °C
CCC1(CC)NC(=O)c2c(c3ccc(Cl)c(Cl)c3n2C)C1C#N (stereo not given)	-0.1 °C	3.3 °C	0.4 °C	5 °C	2.9 °C	1.2 °C	3.4 °C	0.8 °C	2 °C	1 °C	2.6 °C	2.8 °C	2.4 °C
Cn1c2c(c3ccc(Cl)c(Cl)c31)C(C#N)C1(CCNCC1)NC2=O (racemic)	0.8 °C	10.7 °C	3.5 °C		3.4 °C	1 °C	9.6 °C	5.8 °C	3.9 °C	4.2 °C	4.3 °C	4.6 °C	10.6 °C
Cn1c2c(c3ccc(Cl)c(Cl)c31)C(CN)C(C)(C)NC2=O (racemic)	0.7 °C	3.6 °C	0.2 °C	3 °C	6.4 °C	1.7 °C	3.7 °C	3.3 °C	0.6 °C	0.5 °C	7.5 °C	2.8 °C	3.6 °C
Cn1c2c(Cl)c(Cl)ccc2c2cn[nH]c(=O)c21	1.4 °C	1.6 °C	5.5 °C	10.4 °C	2.2 °C	5.3 °C	2.3 °C	0.3 °C	4.6 °C	2.1 °C	3.5 °C	0.9 °C	4 °C
Cn1c2c(c3ccc(Cl)c(Cl)c31)C(C#N)C1(CCN(C(=O)OC(C)(C)C)CC1)NC2=O (racemic)	-0.4 °C	0.8 °C	0 °C		0 °C	0 °C	0.6 °C	0.3 °C	-0.2 °C	0.3 °C	0.6 °C	0 °C	-0.2 °C

Now from value to compound, other results behind:

ΔTm [1]	ΔTm [2]	ΔTm [3]	ΔTm [4]	ΔTm [5]	ΔTm [7]	ΔTm [8]	ΔTm [9]	ΔTm [10]	ΔTm [11]	ΔTm [12]	ΔTm [13]	SMILES	ΔTm [6]
0 °C	4.8 °C	0.5 °C	2.6 °C	1.7 °C	2.3 °C	4.7 °C	1.4 °C	3.4 °C	1 °C	2.7 °C	2.8 °C	Cn1c2c(c3ccc(Cl)c(Cl)c31)C(C#N)C1(CCOCC1)NC2=O (stereo not given)	3.1 °C
0.2 °C	7.4 °C	0 °C	0.3 °C	1.1 °C	-0.5 °C	7.1 °C	3.1 °C	1.5 °C	1.8 °C	1.6 °C	1.8 °C	CCN1CCC2(CC1)NC(=O)c1c(c3ccc(Cl)c(Cl)c3n1C)C2C#N (racemic)	4.6 °C
2.3 °C	5.7 °C	2 °C	8.1 °C	4.8 °C	2.8 °C	6.2 °C	2.8 °C	5.6 °C	2.1 °C	5.8 °C	4.3 °C	Cn1c2c(c3ccc(Cl)c(Cl)c31)C(C#N)C(C)(C)NC2=O (stereo not given)	3.4 °C
0.1 °C	3.8 °C	0.1 °C	2.2 °C	2.6 °C	1.3 °C	3.8 °C	0.7 °C	2.5 °C	1 °C	2 °C	3.3 °C	Cn1c2c(c3ccc(Cl)c(Cl)c31)C(C#N)C1(CCCC1)NC2=O (stereo not given)	1.5 °C
0.2 °C	7.7 °C	1.5 °C	1.1 °C	1.2 °C	0.8 °C	7.2 °C	3.3 °C	2.2 °C	2.7 °C	2.7 °C	2.1 °C	CN1CCC2(CC1)NC(=O)c1c(c3ccc(Cl)c(Cl)c3n1C)C2C#N (racemic)	6.3 °C
